High-throughput results as filed in PubChem BioAssay.
TAAR1 antagonist = human TAAR1 antagonists, primary screen, Fluo-8 calcium fluorescence, CHO RD-HGA16 cells; Trace amine-associated receptor 1 (Homo sapiens), Q96RJ0; antagonist; inhibition, % at 3 µM; 1.5% of 360,000 active; AID 624466, 2012;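 active = inhibition above a per-plate cutoff, the mean inhibition of test compounds on that plate plus 3 SD, cut at about 49% in these data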;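 also: 0% = DMSO plus EC80 beta-PEA response and 100% = DMSO alone without agonist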
Target sequence (Q96RJ0 whole entry, looked up): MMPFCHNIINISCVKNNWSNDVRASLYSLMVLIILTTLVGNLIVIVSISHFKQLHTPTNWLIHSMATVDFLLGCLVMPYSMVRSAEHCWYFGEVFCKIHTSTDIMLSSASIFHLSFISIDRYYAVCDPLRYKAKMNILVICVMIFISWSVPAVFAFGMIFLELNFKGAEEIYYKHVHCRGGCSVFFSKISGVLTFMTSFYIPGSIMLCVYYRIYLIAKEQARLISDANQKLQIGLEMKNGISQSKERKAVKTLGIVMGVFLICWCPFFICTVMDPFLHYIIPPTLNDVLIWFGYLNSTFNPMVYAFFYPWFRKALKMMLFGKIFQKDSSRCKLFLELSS
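test system = CHO RD-HGA16 cells bearing hTAAR1 | replication = singlicate | controls = DMSO-only wells and EC80 β-PEA-stimulated wells | reagent = EC80 β-phenethylamine stimulus | read-out basis = percent inhibition of PEA-evoked calcium signal, max/basal emission ratio | schedule = seeding 17-24 h prior, 75-min 37 °C, 30-min RT dye loading | signal = kinetic Fluo-8 calcium fluorescence measurement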
V1R ag counter = agonists of human V1a receptor, primary screen, counter-screen for OXTR agonist project, fluorescence, CHO-V1R cells; Vasopressin V1a receptor (Homo sapiens), P37288; Fluo-8 calcium fluorescence, agonist mode; 0% DMSO, 100% 3 nM vasopressin; 0.25% of 320,000 active; activation, % at 3 µM;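 active = activation above the mean activation of all tested compounds plus 3 SD, per screening run, cut at about 20% in these data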;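 also: signal is peak over basal fluorescence ratio across a 100 second FLIPR read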
TAAR1 ag = human TAAR1 agonists, primary screen, Fluo-8 calcium fluorescence, CHO RD-HGA16 cells | vehicle wells 0%, saturating PEA agonist 100% | activation, % at 3 µM | 0.99% of 360,000 active;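 active = activation above the mean activation of all test compounds in the run plus 3 SD, cut at about 38% in these data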
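System: CHO-derived RD-HGA16 cells with stable Gα16 and human TAAR1 / Times: 17-24 h plating, Fluo-8 75 min 37 °C, 30 min RT / Technique: calcium-sensitive Fluo-8 signal, excitation 470-495, emission 515-575 nm / Measure: % activation relative to PEA EC100 response / Benchmarks: DMSO and PEA EC100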
OXTR ag = human OXTR agonists, primary screen, fluorescence, CHO-OTR cells, Fluo-8 calcium; Oxytocin receptor (Homo sapiens), P30559; Fluo-8 calcium fluorescence; normalized: DMSO 0%, oxytocin 100%; activation, % at 3 µM; 0.32% of 320,000 active; AID 2435, 2010;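 active = activation above the mean of all tested compounds plus 3 SD, cutoff set per screening run, cut at about 20% in these data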;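 also: peak over basal fluorescence ratio from a 100 s FLIPR kinetic read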
Target sequence (P30559 whole entry, looked up): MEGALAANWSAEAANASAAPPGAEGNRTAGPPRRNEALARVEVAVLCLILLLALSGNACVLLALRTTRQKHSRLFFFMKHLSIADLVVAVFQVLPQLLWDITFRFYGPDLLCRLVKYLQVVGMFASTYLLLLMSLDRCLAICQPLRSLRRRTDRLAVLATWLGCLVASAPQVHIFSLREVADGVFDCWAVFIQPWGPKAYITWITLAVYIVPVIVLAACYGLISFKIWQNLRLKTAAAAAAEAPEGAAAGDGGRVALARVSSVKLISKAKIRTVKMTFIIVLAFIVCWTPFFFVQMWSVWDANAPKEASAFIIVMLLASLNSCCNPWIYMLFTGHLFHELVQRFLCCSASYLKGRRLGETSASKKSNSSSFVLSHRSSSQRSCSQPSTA
OXTR potentiator = human OXTR potentiators, primary screen, fluorescence, CHO-OTR cells, Fluo-8 calcium; activation, % at 3 µM; Oxytocin receptor (Homo sapiens), P30559; Fluo-8 calcium fluorescence, potentiator mode; 0% = oxytocin EC15, 100% = EC100; 0.061% of 320,000 active; AID 2445, 2010;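 active = activation above that plate's cutoff, the mean activation of tested compounds plus 3 SD, cut at about 6.6% in these data, passing the limit was not always enough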;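 also: 100% uses oxytocin at 75 nM as the full agonist control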
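Dosing: Single dose, 3.0 µM nominal final compound concentration | Material: Human OTR in CHO cells | Technique: Kinetic Fluo-8 calcium fluorescence | Benchmarks: EC15 oxytocin alone as 0%, 75 nM oxytocin as 100% | Probe or stimulus: Oxytocin at about EC15, sub-maximal agonist stimulus | Incubation: Compound 6 min at room temperature before oxytocin, 100 s read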
TAAR1 nonsel count = nonselective antagonists in TAAR1 counter-screen cells, counter-screen for hTAAR1 antagonist project, cell-based, fluorescence, calcium. shares compounds with TAAR1 antagonist. counterscreen cell line, antagonist mode. inhibition, % at 3 µM. 77% of 2,400 active; in the data active = inhibition above about 22%;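 also: CHO-Ga16 host cells stimulated with ATP at an EC80 level; 0% = agonist EC80 plus vehicle and 100% = vehicle without agonist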
TAAR1 ant conf = human TAAR1 antagonists, retest of hits, confirmation, cell-based, fluorescence | shares compounds with TAAR1 antagonist | TAAR1-expressing cells, fluorescence antagonist read-out | inhibition, % at 3 µM | 40% of 2,400 active | AID 651785, 2012; in the data active = inhibition above about 49%;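 also: CHO-Ga16 host cells challenged with agonist PEA near its EC80; 0% = agonist at EC80 plus vehicle and 100% = vehicle with no agonist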
Ga16 nonsel ag = calcium activation in Ga16-expressing cells, counter-screen for TAAR1 antagonist project, cell-based, fluorescence. shares compounds with TAAR1 antagonist. agonist counterscreen. activation, % at 3 µM. 18% of 2,400 active. AID 651953, 2012; in the data active = activation above about 12%;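 also: 0% = vehicle wells and 100% = saturating stimulus response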
TAAR1 ag counter = TAAR1 activation by candidate antagonists – cell-based, fluorescence, counter-screen for TAAR1 antagonist project. shares compounds with TAAR1 antagonist. hTAAR1 cell line, agonist mode. activation, % at 3 µM. 2% of 2,400 active. AID 651955, 2012; in the data active = activation above about 37%;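 also: CHO cells stably expressing TAAR1 with calcium dye readout; 0% = DMSO vehicle and 100% = full agonist response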
Numbers without * were called inactive; · = not tested or not shown. Sampled rows, rich in hits. Any-hit rate of the full collection: about 2.3%.

SMILES | TAAR1 antagonist | V1R ag counter | TAAR1 ag | OXTR ag | OXTR potentiator | TAAR1 nonsel count | TAAR1 ant conf | Ga16 nonsel ag | TAAR1 ag counter
Oc1[nH]c2ccccc2c1N=Nc1nc(Nc2ccccc2)nc(N2CCOCC2)n1 | 53* | -1 | 11 | -1 | -5 | 29* | 45 | 6 | 9
N#C/C(=C\Nc1ccccc1O)c1nc2ccccc2o1 | 87* | 7 | 9 | 4 | -9 | 48* | 73* | 10 | 13
COc1cccc(/C=N/NC(=O)Cn2nc(C)c([N+](=O)[O-])c2C)c1O | -17 | -1 | 1 | 1 | 2 | · | · | · | ·
C=CCCC1CN(Cc2ccc(OC)cc2)S(=O)(=O)c2c(Oc3cc(C)c(C)c(C)c3)cccc2O1 (centres undefined) | -7 | · | 0 | · | · | · | · | · | ·
CCc1ccc(N/C(SCc2cccc(F)c2)=C(/C#N)C(=O)NCc2ccco2)cc1 | 50* | 4 | 11 | 4 | -13 | 0 | 15 | 2 | 4
Cc1cc(C)c(S(=O)(=O)N2C[C@H]3CON(C)[C@H]3C[C@H]2c2ccc(-n3ccnc3)cc2)c(C)c1 | -4 | · | -1 | · | · | · | · | · | ·
CCN1C(=O)c2cccc3c(S(=O)(=O)N(C(=O)c4cccnc4)c4ccc(OC)cc4)ccc1c23 | 67* | 1 | 14 | 2 | -10 | 31* | 54* | 8 | 9
CC(C)CCNC(=O)C1(C)CCN1Cc1ccc(-c2ccccn2)cc1 (centres undefined) | -8 | · | 1 | · | · | · | · | · | ·
O=C(N1CCOCC1)C1(c2ccc(Cl)cc2)CCCC1 | -7 | -1 | 13 | -2 | -8 | · | · | · | ·
CCCSc1nnc(CSc2nc(C)cc(C)n2)n1C | -20 | 0 | 2 | -1 | -8 | · | · | · | ·
O=C(COC(=O)/C=C/c1ccco1)NCc1ccco1 | 16 | 0 | 1 | -1 | -2 | · | · | · | ·
COC(=O)[C@H](CC(C)C)NS(=O)(=O)c1ccccc1 | 0 | 0 | 8 | 1 | -2 | · | · | · | ·
CCOc1ccc(OCCSc2nc3ccccc3c(=O)[nH]2)cc1 | 63* | -1 | 33 | 1 | -9 | 9 | 26 | 8 | 16
CSc1ccc(CN(C)C(=O)C(Cc2ccccc2)NC(=O)c2ccccc2)cc1 (centres undefined) | 82* | 3 | 9 | 0 | -13 | 34* | 57* | 10 | 10
CCCCNC(=S)Nc1ccccc1Cc1ccccc1 | -10 | -1 | -2 | -2 | -7 | · | · | · | ·
COC(=O)c1c(NS(=O)(=O)c2ccc3ccccc3c2)sc2c1CCCC2 | 26 | 0 | 9 | -2 | -9 | · | · | · | ·
CC1(C(=O)Nc2cccc3ncccc23)CCN1C(=O)Cc1ccc(-c2ccccc2)cc1 (centres undefined) | 67* | · | 10 | · | · | 29* | 46 | 9 | 7
CC(OC(=O)C1CCCC1)C(=O)Nc1ccc(S(N)(=O)=O)cc1 (centres undefined) | -4 | 0 | 3 | 1 | -6 | · | · | · | ·
CCn1c(SCC(=O)N2CCc3ccccc32)nnc1-c1c[nH]c2ccccc12 | 55* | -1 | 11 | -1 | -6 | 16 | 34 | 6 | 8
Cc1nc2ccc(S(=O)(=O)N(C)CC(=O)NCc3ccc(N(C)C)cc3)cc2s1 | -6 | 3 | -1 | 2 | -7 | · | · | · | ·
CCOc1ccccc1N1CCN(C(=O)c2cc(-c3cc(OC)ccc3OC)nc3ccccc23)CC1 | 73* | 2 | 4 | 0 | -9 | 21 | 43 | 6 | 4
COc1cccc(OC)c1C(=O)Oc1ccc2c(c1)O/C(=C\c1ccncc1)C2=O | 53* | 0 | 8 | -1 | -2 | 41* | 56* | 6 | 2
N/C(=N\c1nc2ccccc2o1)NC(=O)c1ccccc1NC(=O)c1ccccc1 | 65* | 1 | 12 | 1 | -10 | 33* | 37 | 3 | -1
C=CCn1c2ccccc2c(=O)c2cc(C#CC3(O)CCCCC3)ccc21 | 66* | -1 | 13 | -1 | -7 | 30* | 46 | 5 | 5
CC(C)(C)OC(=O)N1CCC(CC2CC(c3ccccc3)=NO2)(C(=O)NCc2ccccc2)CC1 (centres undefined) | 30 | 0 | 7 | -1 | 4 | · | · | · | ·
SMILES | TAAR1 antagonist | V1R ag counter | TAAR1 ag | OXTR ag | OXTR potentiator | TAAR1 nonsel count | TAAR1 ant conf | Ga16 nonsel ag | TAAR1 ag counter
Cc1nn2c(C)c(C(=O)Nc3ccccc3)cnc2c1-c1ccccc1 | 58* | 1 | 14 | -2 | -7 | 25* | 42 | 10 | 8
OCCNCc1cccc(-c2ccccc2)c1O | -14 | · | 0 | · | · | · | · | · | ·
Cc1ccc(O)c(NC(=O)c2ccc3c(c2)C(=O)N(Cc2cccnc2)C3=O)c1 | 77* | 3 | 21 | 5 | -11 | 34* | 59* | 13* | 14
CCOC(=O)c1cccc(S(=O)(=O)N(CCO)Cc2cc3cc(OC)ccc3[nH]c2=O)c1 | · | 0 | · | 0 | 2 | · | · | · | ·
Cn1cncc1C#Cc1c(-c2ccc(S(C)(=O)=O)cc2)sc2ccccc12 | 61* | 4 | 11 | 9 | -9 | 32* | 35 | 6 | 1
COc1ccc(CCNC(=O)CNC(=O)c2nn(-c3ccc(OC)c(OC)c3)c(=O)c3ccccc23)cc1OC | 53* | 0 | 17 | -1 | -4 | 33* | 51* | 12* | 9
Cc1[nH]c2ccccc2c1C(=O)COC(=O)C1CC(=O)N(Cc2ccccc2)C1 (centres undefined) | 70* | 5 | 26 | 6 | -25 | 31* | 53* | 13* | 13
CCCCNc1c(-c2ccc(OC)c(Sc3ccc(OC)cc3)c2)nc2ccccn12 | · | 2 | · | -1 | -10 | · | · | · | ·
